Activity calls are given as the source filed them.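 The calls were made as follows: active = virus titer falling by more than one log, over tenfold fewer virus than untreated infected wells; inactive = the rest.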

The assay concerns HEp-2 cells, RSV plaque reduction, virus titer. The assay is described as follows: inhibitors of RSV replication, plaque titer, late-stage follow-up, orthogonal assay for RSV inhibitor project, cell-based, set 5 (AID 588791). The following applies: stronger effect = lower value. An outline of the steps: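 System: RSV Long-infected HEp-2 cells; times: compound exposure 48 h at 37 °C after infection; compound dosing: 0.5% DMSO final; also added: RSV Long strain at MOI 0.1, 2 h adsorption; measured by: plaque titration of harvested supernatants on fresh HEp-2, neutral red; buffer or medium: Avicel overlay, plaque stage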

As to `CC(C)c1ccc(Cn2c(=O)n(Cc3ccc(C(=O)NCC4COC4)cc3)c(=O)c3ccccc32)cc1`, the log virus titer change was -5.75 (at 10 µM); -3.06 (titer change, at 2.5 µM); -5.75 (titer change, at 5 µM).

For `CC(C)c1ccc(Cn2c(=O)n(Cc3ccc(C(=O)NCC4COC4)cc3)c(=O)c3ncccc32)cc1`, the log virus titer change reads like this: (at 10 µM) 0.144 (inactive); (titer change, at 2.5 µM) 0.21; (titer change, at 5 µM) 0.267.

For the compound `CC(C)(C)c1ccc(Cn2c(=O)n(Cc3ccc(C(=O)NCC4COC4)cc3)c(=O)c3ccccc32)cc1`, the log virus titer change runs as follows: (at 10 µM) -3.4; (titer change, at 2.5 µM) 0.138; (titer change, at 5 µM) -1.13.

On to `CC(C)c1ccc(Cn2c(=O)n(Cc3ccc(C(=O)NCC4COC4)cc3)c(=O)c3cccnc32)cc1`, for which the log virus titer change (at 10 µM) is -2.72; the log virus titer change (titer change, at 2.5 µM) came out at 0.155; the log virus titer change (titer change, at 5 µM) is -0.572.

Source of the values: PubChem BioAssay AID588791 (Southern Research Specialized Biocontainment Screening …, 2011).
